Most compounds without a hit are left out; they make up all but 1.9% or so of the library.
Env fusion inh: inhibitors of HIV-1 Env-driven cell-cell fusion, primary screen, HeLa-JRFL effector, CEM21 target cells, luciferase; 360,000 compounds, 1.1% hits; AID 651610, 2012; inhibition, % at 12.3 µM;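 active = mean replicate inhibition score of at least 50 and every replicate individually at or above 50; inconclusive = only one of the two criteria met; inactive = mean below 50 and not all replicates reaching 50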
Rtt109 Vps75: inhibitors of C. albicans Rtt109/Vps75 HAT, primary screen, biochemical, ThioGlo CoA-SH fluorescence, plate reader | AID 540336, 2011 | 330,000 compounds, 0.16% hits | Histone acetyltransferase RTT109 (Candida albicans (strain SC5314 / ATCC MYA-2876)), … | inhibition, % at 34.9 µM | purified Rtt109/Vps75, 4 h;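 active = inhibition of at least 50% in every replicate; inconclusive = best replicate reaches 50% inhibition but some replicates fall short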
Target sequence (Q5AAJ8 whole entry, looked up): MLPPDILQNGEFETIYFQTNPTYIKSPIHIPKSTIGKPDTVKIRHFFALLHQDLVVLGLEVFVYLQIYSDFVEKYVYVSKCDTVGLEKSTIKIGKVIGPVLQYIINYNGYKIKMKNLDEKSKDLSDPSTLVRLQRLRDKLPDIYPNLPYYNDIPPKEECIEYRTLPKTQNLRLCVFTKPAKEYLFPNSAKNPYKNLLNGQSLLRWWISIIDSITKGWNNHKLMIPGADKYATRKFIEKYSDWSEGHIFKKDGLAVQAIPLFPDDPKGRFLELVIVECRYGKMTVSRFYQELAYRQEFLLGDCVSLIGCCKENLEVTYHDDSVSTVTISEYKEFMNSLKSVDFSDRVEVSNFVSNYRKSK
SR-BI uptake up: activators of SR-BI mediated DiI-HDL uptake, primary screen, ldlA[mSR-BI] CHO cells, DiI fluorescence; 320,000 compounds, 0.096% hits; activation, % at 12.5 µM; AID 504775, 2011; 3 h; 100 = double the neutral-control signal;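 active = mean replicate activation of at least 60% and every replicate at or above 60%; inconclusive = mean or all-replicate condition met, but not both; inactive = mean below 60% and not all replicates reaching 60%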
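Test system: SR-BI-overexpressing, LDLR-lacking CHO cells; Also added: labelled HDL, 10 µg/mL; Measured by: bottom-read cell fluorescence after medium removal, ex 550/em 595 nm; Timing: 3 h uptake period with compound, 37 °C; Buffer or medium: F12, 0.5% BSA, 25 mM HEPES; Doses: single compound concentration, delivered by pin transfer.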
SR-BI DiI inh: inhibitors of SR-BI mediated HDL lipid uptake, primary screen, ldlA[mSR-BI] cells, fluorescence, single point. 320,000 compounds, 0.96% hits. inhibition, % at 12.5 µM. ldlA[mSR-BI] CHO cells, DiI-HDL uptake fluorescence, 3 h. AID 488896, 2010. Scavenger receptor class B member 1 (Mus musculus), Q61009;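 active = mean replicate inhibition of at least 70% and a set share of replicates each scoring 70 or more; inconclusive = meets just one of the two criteria; inactive = fails both criteria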
Glyco luc inh: increase of ERlucT glycosylation luciferase signal, primary screen, N-linked glycosylation inhibitor project, D54 ERlucT cells, luminescence, set 2. D54 ERlucT glycosylation luciferase reporter, 24 h; percent of 100 nM tunicamycin response. reporter increase, % at 12.5 µM. 360,000 compounds, 0.23% hits. AID 588692, 2011;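 active = mean luciferase reporter signal, scaled so untreated is 0 and the glycosylation-blocking control 100, at or above a set limit in every replicate; inconclusive = mean reaches the limit but not every replicate does; inactive = mean below the limit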;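 also: luciferase carries N-glycosylation sites so blocking glycosylation raises the light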
PglD DTNB: C. jejuni PglD acetyltransferase inhibitors, primary screen, biochemical, DTNB colorimetric, single point | UDP-N-acetylbacillosamine N-acetyltransferase PglD (Campylobacter jejuni) | purified PglD enzyme, DTNB colorimetric CoA detection | inhibition, % at 12.5 µM | 360,000 compounds, 0.098% hits | AID 602405, 2012; in the data active = inhibition above about 16%, passing the limit was not always enough; inconclusive = no clear call, values can overlap the other calls
A number is an active result; - = inactive; ? = inconclusive; . = no result given; [ ] = another dose, or the depositor's remark.

SMILES	Env fusion inh	Rtt109 Vps75	SR-BI uptake up	SR-BI DiI inh	Glyco luc inh	PglD DTNB
CO[C@@H]1CN(C)C(=O)c2ccc(NC(C)=O)cc2OC[C@@H](C)N(Cc2cncnc2)C[C@@H]1C	57[16.7 µM]	.	.	.	.	-
O=C(N/N=C/c1ccccn1)c1ccc(NC(=O)c2cccc([N+](=O)[O-])c2)cc1	-	-	-	81.7	-	.
COc1cc(C(=O)O[C@H]2C/C(C)=C/CC[C@]3(C)O[C@@H]3C(O)C2C(C)C)cc(OC)c1OC (some centres undefined)	-	-	.	.	-	-
O=C(N/N=C/c1cc([N+](=O)[O-])ccc1O)C12CC3CC(CC(C3)C1)C2	-	-	-	135.7	-	.
CN1c2ccc(-c3ccc(C#N)cc3)cc2[C@H]2[C@H](CCN2C(=O)c2cccc(F)c2)[C@@H]1CO	.	.	.	.	.	-
C=CCn1c(SCC(=O)Nc2ccccc2OC)nc2c([nH]c3ccccc32)c1=O	63	-	-	-	.	-
COc1ccc(COc2cc(-c3cccc(OC)c3)nc3ccc(NC(=O)c4ccc(Cl)cc4)cc23)cc1	-	-	-	73	-	-
C[C@@H](O)C#Cc1cnc2c(c1)C(=O)N([C@@H](C)CO)C[C@H](C)[C@@H](CN(C)Cc1cccc(C(=O)O)c1)O2	-	.	.	.	.	-
O=C(Nc1ccc(S(=O)(=O)N2CCN(Cc3ccccc3)CC2)cc1)c1cnccn1	95.2	-	-	-	-	-
C[C@H](CO)N1C[C@H](C)[C@H](CN(C)C(=O)c2ccncc2)Oc2cc(C3=CCCC3)ccc2S1(=O)=O	-	.	.	.	.	-
CN(C)CC#Cc1cccc(-c2nc(C(=O)NCCCN3CCOCC3)cc3c2[C@H](CCO)N(S(=O)C(C)(C)C)C3)c1 (some centres undefined)	-	.	.	.	.	.
COc1ccc(-c2cc(C(=O)NNC(=S)NC(=O)c3c(-c4ccccc4)noc3C)[nH]n2)cc1	69	-	-	-	-	.
CCOC(=O)c1c(C)[nH]c(C)c1C(=O)COC(=O)[C@@H](NC(=O)c1ccccc1OCC)C(C)C	102	-	-	-	-	-
Cc1noc(C)c1S(=O)(=O)N(C)C[C@H]1Oc2c(cccc2N(C)C)C(=O)N([C@@H](C)CO)C[C@@H]1C	-	.	.	.	.	-
Cc1ccc(C(=O)NNC(=O)c2cc3ccccc3cc2O)cc1	-	-	-	123	-	-
Cc1ccc(C(c2nc3ccccc3[nH]2)n2c(-c3ccccc3)nc3ccccc32)cc1 (centres undefined)	58	.	.	.	-	-
CCOC(=O)Nc1c2ccccc2nc2ccccc12	-	-	-	-	34	-
O=S(=O)(N/N=C\C=C\c1ccccc1)c1ccc(Br)cc1	.	-	-	-	-	-
N#Cc1c(Nc2ccccc2Cl)s[nH]c1=O	-	109	-	-	-	.
C[C@@H]1CN([C@@H](C)CO)C(=O)c2cc(NC(=O)Nc3ccccc3)ccc2O[C@@H](C)CCCCO[C@H]1CN(C)S(=O)(=O)c1cn(C)cn1	-	.	.	.	.	-
COc1ccc(CCNc2ccc(N3C(=O)CC(C)C3=O)cc2[N+](=O)[O-])cc1 (centres undefined)	-	-	.	.	-	.
CCOC(=O)c1sc(NC(=O)c2c(C)nn(Cc3ccccc3)c2C)cc1C	-	-	-	82	-	-
CCC(=O)Nc1ccc(-c2cc(-c3ccccc3)nc(-c3ccc(NC(=O)CC)cc3)n2)cc1	-	-	103	-	-	.
C#CCn1c(S(=O)(=O)Cc2ccccc2Cl)nc(-c2ccccc2)c1-c1ccccc1	79.1	-	-	-	-	-
COc1ccccc1NC(=O)c1cc(-c2ccc(OC)c(OC)c2)nc2ccccc12	-	-	-	-	-	-
SMILES	Env fusion inh	Rtt109 Vps75	SR-BI uptake up	SR-BI DiI inh	Glyco luc inh	PglD DTNB
COc1ccc(OC)c2sc(NC(=O)c3ccc(Cl)s3)nc12	-	-	-	87	-	-
C#CCOCCOCCOCCNc1nc(N2CCN(C(=O)C([C@@H](C)O)n3cc([C@@H](N)CCCCN)nn3)CC2)nc(N2CCN(C(=O)[C@H](CO)n3cc([C@@H](N)C(C)C)nn3)CC2)n1 (some centres undefined)	-	-	-	-	-	-
C[C@H](NC(=O)C[C@@H]1C[C@H]2c3cc(NC(=O)Nc4ccc(C(F)(F)F)cc4)ccc3O[C@H]2[C@H](CO)O1)c1ccccc1	-	.	.	.	.	-
Cc1ccc(S(=O)(=O)NCCNC(=O)c2cc(OCC(F)(F)F)ccc2OCC(F)(F)F)cc1	95.9	-	-	-	-	-
CN(C)CC(=O)Nc1ccc2c(c1)[C@@H]1C[C@H](CC(=O)NC3CCCC3)O[C@@H](CO)[C@@H]1O2	-	.	.	.	.	-
CN(C)Cc1cn(CC[C@@H]2CC[C@H](NC(=O)Nc3ccccc3F)[C@H](CO)O2)nn1	-	.	.	.	.	-
O=C(C[C@H]1C=C[C@H](NS(=O)(=O)c2ccccc2)[C@H](CO)O1)NCc1ccc(Cl)c(Cl)c1	-	.	.	.	.	-
O=C(CSc1nnc(SCc2ccccc2)s1)N/N=C/c1ccc(Cl)cc1Cl	-	-	-	-	-	.
CC(NCC(O)COC1CCC(C(C)(C)C)CC1)c1ccccc1 (centres undefined)	-	60.0	-	-	-	-
C[C@@H]1CN([C@H](C)CO)C(=O)c2cc(C#CC3CC3)cnc2O[C@H]1CN(C)C(=O)C1CCCCC1	-	.	.	.	.	.
COc1cc(C2C(C#N)=C(N)Oc3cc(N)ccc32)cc(OC)c1OC (centres undefined)	.	-	-	-	32	-
C[C@H]1CCCCO[C@H](CN(C)CC2CCCCC2)[C@@H](C)CN([C@@H](C)CO)C(=O)c2cc(NC(=O)NC3CCCCC3)ccc2O1	-	.	.	.	.	-
C[C@@H]1CN([C@@H](C)CO)S(=O)(=O)c2ccc(-c3ccncc3)cc2O[C@H]1CN(C)C(=O)C1CCC1	-	.	.	.	.	.
C[C@H](CO)N1C[C@H](C)[C@H](CN(C)C(=O)Nc2cccc3ccccc23)Oc2ccc(NC(=O)C3CC3)cc2CC1=O	-	.	.	.	.	.
Cc1[nH]c2ccccc2c1/C=N/Nc1nc(Nc2ccc(F)cc2)nc(N2CCOCC2)n1	.	-	-	-	-	-
COc1ccc(NC(=O)Nc2ccc3c(c2)CC(=O)N([C@@H](C)CO)C[C@@H](C)[C@@H](CN(C)C(=O)Nc2ccc(OC)cc2)O3)cc1	-	.	.	.	.	-

Bioassay records from PubChem.
